Data taken from ChEMBL document CHEMBL1833790, “N-(2-{3-[3,5-bis(trifluoromethyl)phenyl]ureido}ethyl)-glycyrrhetinamide (6b): a novel anticancer glycyrrhetinic acid derivative that targets the proteasome and displays anti-kinase activity” (J Med Chem, 2011).
Activity calls are given as the source filed them. No cut-off for these calls is given here.

How the values were obtained:
[1] = biological target: Fibroblast growth factor receptor 2 (Homo sapiens) (UniProt P21802); experiment: Inhibition of FGFR2 at 1 uM by radiometric assay
Summary of the method: (§1)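 Radiometric ³³PanQinase activity assay across a panel of 333 protein kinases. Compound added from a 2 × 10⁻⁵ M working solution in 10% DMSO (diluted in water from a 100% DMSO stock), giving 1 μM final in the assay.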

Hs 683 = experiment: Growth inhibition in apoptosis-sensitive human Hs683 after 3 days by MTT assay; type: functional; conditions: Hs 683, 72 h
Summary of the method: (§2)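 Cells grown in RPMI with 10% heat-inactivated FCS, 4 mM glutamine, gentamicin and penicillin–streptomycin. Drug exposure 3 days, growth read by MTT colorimetric assay. Nine concentrations from 0.01 to 100 μM in semilog steps, six replicates each; IC50 derived per cell line.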

A549 [2] = experiment: Cytostatic activity against human A549 cells assessed as accumulation of cells in G1 phase at 10 uM after 48 to 72 hrs by TUNEL-based flow cytometric analysis; type: functional, cell-based
Summary of the method: (§3)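 A549 NSCLC and U373 GBM cells were treated 48 or 72 h and analysed with the APO AF kit. TUNEL labelling ran 1 h at 37 °C, followed by propidium iodide (5 μg/mL) with RNase. Apoptotic fraction and % cells in G1 were measured by flow cytometry. Kit negative/positive controls and 1 μM narciclasine-treated PC-3 cells served as controls.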

[3] = biological target: Serine/threonine-protein kinase PAK 2 (Homo sapiens) (UniProt Q13177); experiment: Inhibition of PAK2 at 1 uM by radiometric assay
[4] = biological target: ALK tyrosine kinase receptor (Homo sapiens) (UniProt Q9UM73); experiment: Inhibition of ALK at 1 uM by radiometric assay; summary of the method: as §1
Chain of ALK tyrosine kinase receptor (Homo sapiens) (Q9UM73 19-1620 limits assumed): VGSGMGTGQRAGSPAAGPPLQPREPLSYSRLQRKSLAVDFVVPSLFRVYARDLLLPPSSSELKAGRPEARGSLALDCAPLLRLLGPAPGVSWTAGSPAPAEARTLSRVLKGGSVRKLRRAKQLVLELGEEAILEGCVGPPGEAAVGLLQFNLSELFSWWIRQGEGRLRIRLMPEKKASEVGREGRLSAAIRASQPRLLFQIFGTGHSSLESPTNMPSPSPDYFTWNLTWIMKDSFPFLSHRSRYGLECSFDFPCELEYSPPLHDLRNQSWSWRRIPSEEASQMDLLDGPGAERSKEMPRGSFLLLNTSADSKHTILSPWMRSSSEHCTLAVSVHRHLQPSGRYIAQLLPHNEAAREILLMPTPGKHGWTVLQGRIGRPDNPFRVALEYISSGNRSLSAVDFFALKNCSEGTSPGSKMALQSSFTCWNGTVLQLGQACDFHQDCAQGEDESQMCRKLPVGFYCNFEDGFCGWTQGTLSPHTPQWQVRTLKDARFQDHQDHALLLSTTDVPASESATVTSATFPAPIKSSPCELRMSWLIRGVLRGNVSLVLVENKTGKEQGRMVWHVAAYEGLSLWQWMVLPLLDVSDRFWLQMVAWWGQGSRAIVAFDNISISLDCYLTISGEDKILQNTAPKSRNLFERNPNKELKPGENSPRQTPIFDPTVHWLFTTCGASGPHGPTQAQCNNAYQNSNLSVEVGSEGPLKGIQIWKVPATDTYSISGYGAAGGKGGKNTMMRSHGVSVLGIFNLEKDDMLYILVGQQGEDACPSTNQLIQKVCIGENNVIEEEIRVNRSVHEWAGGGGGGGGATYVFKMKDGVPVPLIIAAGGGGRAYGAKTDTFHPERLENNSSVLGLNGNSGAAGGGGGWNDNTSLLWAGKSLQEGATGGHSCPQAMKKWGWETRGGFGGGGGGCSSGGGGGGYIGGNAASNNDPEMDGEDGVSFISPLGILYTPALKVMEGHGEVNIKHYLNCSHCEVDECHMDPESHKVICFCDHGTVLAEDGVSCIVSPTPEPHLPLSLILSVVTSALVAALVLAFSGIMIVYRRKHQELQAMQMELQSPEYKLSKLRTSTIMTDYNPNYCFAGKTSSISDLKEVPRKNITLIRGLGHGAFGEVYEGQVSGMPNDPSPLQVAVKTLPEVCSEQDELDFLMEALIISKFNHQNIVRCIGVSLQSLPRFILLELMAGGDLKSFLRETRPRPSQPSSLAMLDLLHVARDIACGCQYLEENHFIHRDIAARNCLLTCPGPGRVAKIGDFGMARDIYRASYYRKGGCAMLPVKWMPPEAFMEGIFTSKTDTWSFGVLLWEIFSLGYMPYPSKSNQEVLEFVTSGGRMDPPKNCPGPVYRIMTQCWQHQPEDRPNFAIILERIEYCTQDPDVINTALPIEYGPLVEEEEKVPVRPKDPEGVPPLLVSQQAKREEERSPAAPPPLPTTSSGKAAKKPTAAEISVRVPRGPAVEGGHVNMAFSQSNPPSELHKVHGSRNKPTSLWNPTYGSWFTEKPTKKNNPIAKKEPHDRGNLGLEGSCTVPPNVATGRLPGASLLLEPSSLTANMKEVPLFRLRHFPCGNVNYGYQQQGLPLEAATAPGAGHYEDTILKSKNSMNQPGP

U-373MG ATCC [5] = experiment: Induction of apoptosis in human U373 cells assessed as proapoptotic effect at 10 uM after 48 to 72 hrs by TUNEL-based flow cytometric analysis; type: functional, cell-based; summary of the method: as §3
MCF7 = experiment: Growth inhibition in apoptosis-sensitive human MCF7 after 3 days by MTT assay; type: functional; conditions: MCF7, 72 h; summary of the method: as §2
[6] = biological target: Tyrosine-protein kinase Fyn (Homo sapiens) (UniProt P06241); experiment: Inhibition of FYN at 1 uM by radiometric assay
Chain of Tyrosine-protein kinase Fyn (Homo sapiens) (P06241 2-537 limits assumed): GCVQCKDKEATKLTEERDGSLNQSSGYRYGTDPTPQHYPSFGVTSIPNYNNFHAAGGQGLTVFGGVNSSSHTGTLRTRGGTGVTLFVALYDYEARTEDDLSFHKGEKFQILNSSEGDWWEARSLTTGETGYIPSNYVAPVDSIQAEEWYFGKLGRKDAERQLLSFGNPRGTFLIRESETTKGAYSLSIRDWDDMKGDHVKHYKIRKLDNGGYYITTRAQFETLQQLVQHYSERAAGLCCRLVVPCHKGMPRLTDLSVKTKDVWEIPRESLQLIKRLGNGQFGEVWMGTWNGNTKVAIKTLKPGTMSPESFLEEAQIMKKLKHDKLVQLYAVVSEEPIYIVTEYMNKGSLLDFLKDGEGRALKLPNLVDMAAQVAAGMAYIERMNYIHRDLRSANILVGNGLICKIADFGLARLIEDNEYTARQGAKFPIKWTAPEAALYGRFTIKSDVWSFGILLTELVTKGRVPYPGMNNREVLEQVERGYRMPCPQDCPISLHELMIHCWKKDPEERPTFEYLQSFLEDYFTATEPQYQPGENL

PC-3 = experiment: Growth inhibition in apoptosis-sensitive human PC3 after 3 days by MTT assay; type: functional; conditions: PC-3, 72 h; summary of the method: as §2
A549 [7] = experiment: Growth inhibition in apoptosis-resistant human A549 after 3 days by MTT assay; type: functional; conditions: A549, 72 h; summary of the method: as §2
U-373MG ATCC [8] = experiment: Cytostatic activity against human U373 cells assessed as accumulation of cells in G1 phase at 10 uM after 48 to 72 hrs by TUNEL-based flow cytometric analysis; type: functional, cell-based; summary of the method: as §3
[9] = Chemical stability of the compound in MEM cell culture medium after 7 days by HPLC analysis; type: physicochemical; conditions: read-out: Stability
Summary of the method: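 Compound incubated in MEM culture medium at 37 °C for 7 days, then analysed by HPLC on RX-C8 (5 μm) column with MeOH–water 90:10 (0.1% TFA), diode-array detection. Expressed as % of incubated compound recovered.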

[10] = biological target: Tyrosine-protein kinase Fes/Fps (Homo sapiens) (UniProt P07332); experiment: Inhibition of FES at 1 uM by radiometric assay; summary of the method: as §1
[11] = biological target: Tyrosine-protein kinase ZAP-70 (Homo sapiens) (UniProt P43403); experiment: Inhibition of ZAP70 at 1 uM by radiometric assay
Chain of Tyrosine-protein kinase ZAP-70 (Homo sapiens) (P43403 whole entry): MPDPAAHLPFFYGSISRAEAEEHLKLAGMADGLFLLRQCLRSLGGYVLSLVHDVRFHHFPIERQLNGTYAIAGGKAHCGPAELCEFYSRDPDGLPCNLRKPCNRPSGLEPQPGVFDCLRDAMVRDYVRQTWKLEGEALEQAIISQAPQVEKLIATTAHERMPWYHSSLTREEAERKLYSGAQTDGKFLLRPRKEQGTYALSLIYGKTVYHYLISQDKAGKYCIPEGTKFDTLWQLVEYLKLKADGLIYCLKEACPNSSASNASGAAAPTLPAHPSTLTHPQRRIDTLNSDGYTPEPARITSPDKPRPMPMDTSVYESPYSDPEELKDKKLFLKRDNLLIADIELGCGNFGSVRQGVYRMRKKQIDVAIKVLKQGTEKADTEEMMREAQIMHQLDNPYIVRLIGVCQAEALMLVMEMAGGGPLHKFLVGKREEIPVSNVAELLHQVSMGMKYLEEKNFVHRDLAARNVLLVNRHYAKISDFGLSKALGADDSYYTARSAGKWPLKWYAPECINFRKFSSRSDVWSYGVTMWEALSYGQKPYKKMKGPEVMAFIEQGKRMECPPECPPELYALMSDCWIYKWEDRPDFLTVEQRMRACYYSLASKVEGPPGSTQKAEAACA

[12] = Growth inhibition in apoptosis-resistant human U373 after 3 days by MTT assay; type: functional, U-373MG ATCC; conditions: U373 MG, 72 h; summary of the method: as §2
[13] = biological target: Insulin-like growth factor 1 receptor (Homo sapiens) (UniProt P08069); experiment: Inhibition of IGF-R1 at 1 uM by radiometric assay
T98G = experiment: Growth inhibition in apoptosis-resistant human T98G after 3 days by MTT assay; type: functional; conditions: 72 h; summary of the method: as §2
[14] = biological target: Ephrin type-B receptor 4 (Homo sapiens) (UniProt P54760); experiment: Inhibition of EPHB4 at 1 uM by radiometric assay; summary of the method: as §1
Chain of Ephrin type-B receptor 4 (Homo sapiens) (P54760 whole entry): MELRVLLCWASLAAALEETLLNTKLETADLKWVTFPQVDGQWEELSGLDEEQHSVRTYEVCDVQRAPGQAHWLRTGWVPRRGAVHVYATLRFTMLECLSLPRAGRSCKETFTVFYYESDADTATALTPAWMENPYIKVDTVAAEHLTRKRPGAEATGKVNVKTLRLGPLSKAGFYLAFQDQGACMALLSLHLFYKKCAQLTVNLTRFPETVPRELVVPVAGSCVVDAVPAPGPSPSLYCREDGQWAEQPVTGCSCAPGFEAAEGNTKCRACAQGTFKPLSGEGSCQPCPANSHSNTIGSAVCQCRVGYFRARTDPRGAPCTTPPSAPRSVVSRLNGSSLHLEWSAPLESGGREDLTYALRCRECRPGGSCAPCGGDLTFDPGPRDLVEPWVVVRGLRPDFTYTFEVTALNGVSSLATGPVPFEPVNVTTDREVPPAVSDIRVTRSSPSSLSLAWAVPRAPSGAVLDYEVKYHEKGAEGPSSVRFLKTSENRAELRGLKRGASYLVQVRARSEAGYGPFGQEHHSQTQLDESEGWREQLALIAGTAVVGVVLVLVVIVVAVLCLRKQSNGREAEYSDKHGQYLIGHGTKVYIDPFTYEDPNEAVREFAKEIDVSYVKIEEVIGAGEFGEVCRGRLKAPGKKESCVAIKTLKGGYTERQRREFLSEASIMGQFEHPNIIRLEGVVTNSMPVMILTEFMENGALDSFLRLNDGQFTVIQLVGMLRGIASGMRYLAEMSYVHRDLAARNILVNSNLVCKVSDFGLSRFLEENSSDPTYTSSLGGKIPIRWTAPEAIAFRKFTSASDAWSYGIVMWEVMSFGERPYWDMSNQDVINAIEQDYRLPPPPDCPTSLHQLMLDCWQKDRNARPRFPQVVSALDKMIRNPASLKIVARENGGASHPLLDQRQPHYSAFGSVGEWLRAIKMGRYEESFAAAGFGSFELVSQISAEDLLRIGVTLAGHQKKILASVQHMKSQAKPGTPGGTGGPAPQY

U-373MG ATCC [15] = experiment: Inhibition of caspase-like activity of 20S proteasome in human U373 cells at 60 uM after 2 days by bioluminescence assay; type: cell-based
Summary of the method: (§4)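 U373 GBM cells seeded at 5000 cells/mL and grown 48 h, then treated for two days. Cells washed in PBS and permeabilised with 0.025% digitonin. Proteasome-Glo reagent added with Suc-LLVY-Glo (chymotrypsin-like), Z-LRR-Glo (trypsin-like) or Z-nLPnLD-Glo (caspase-like) substrate. Luminescence read after 10 min in the dark and normalised to a parallel MTT viability assay; triplicates. MG-132 at 0.5 μM used as reference.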

U-373MG ATCC [16] = experiment: Inhibition of chymotrypsin-like activity of 20S proteasome in human U373 cells at 0.5 uM after 2 days by bioluminescence assay; type: cell-based; summary of the method: as §4
[17] = biological target: Megakaryocyte-associated tyrosine-protein kinase (Homo sapiens) (UniProt P42679); experiment: Inhibition of MATK at 1 uM by radiometric assay
U-373MG ATCC [18] = experiment: Inhibition of trypsin-like activity of 20S proteasome in human U373 cells at 0.5 uM after 2 days by bioluminescence assay; type: cell-based; summary of the method: as §4
U-373MG ATCC [19] = experiment: Inhibition of trypsin-like activity of 20S proteasome in human U373 cells at 60 uM after 2 days by bioluminescence assay; type: cell-based; summary of the method: as §4
[20] = biological target: Cytoplasmic tyrosine-protein kinase BMX (Homo sapiens) (UniProt P51813); experiment: Inhibition of BMX at 1 uM by radiometric assay; summary of the method: as §1
B16-F10 = experiment: Growth inhibition in mouse B16F10 after 3 days by MTT assay; type: functional; conditions: B16-F10, 72 h; summary of the method: as §2
U-373MG ATCC [21] = experiment: Inhibition of chymotrypsin-like activity of 20S proteasome in human U373 at 7 uM after 2 days by bioluminescence assay; type: cell-based; summary of the method: as §4
SK-MEL-28 = experiment: Growth inhibition in apoptosis-resistant human SK-MEL-28 after 3 days by MTT assay; type: functional; conditions: SK-MEL-28, 72 h; summary of the method: as §2
U-373MG ATCC [22] = experiment: Inhibition of chymotrypsin-like activity of 20S proteasome in human U373 cells at 60 uM after 2 days by bioluminescence assay; type: cell-based; summary of the method: as §4
U-373MG ATCC [23] = experiment: Inhibition of caspase-like activity of 20S proteasome in human U373 cells at 0.5 uM after 2 days by bioluminescence assay; type: cell-based; summary of the method: as §4
[24] = biological target: Ephrin type-B receptor 1 (Homo sapiens) (UniProt P54762); experiment: Inhibition of EPHB1 at 1 uM by radiometric assay; summary of the method: as §1
Chain of Ephrin type-B receptor 1 (Homo sapiens) (P54762 whole entry): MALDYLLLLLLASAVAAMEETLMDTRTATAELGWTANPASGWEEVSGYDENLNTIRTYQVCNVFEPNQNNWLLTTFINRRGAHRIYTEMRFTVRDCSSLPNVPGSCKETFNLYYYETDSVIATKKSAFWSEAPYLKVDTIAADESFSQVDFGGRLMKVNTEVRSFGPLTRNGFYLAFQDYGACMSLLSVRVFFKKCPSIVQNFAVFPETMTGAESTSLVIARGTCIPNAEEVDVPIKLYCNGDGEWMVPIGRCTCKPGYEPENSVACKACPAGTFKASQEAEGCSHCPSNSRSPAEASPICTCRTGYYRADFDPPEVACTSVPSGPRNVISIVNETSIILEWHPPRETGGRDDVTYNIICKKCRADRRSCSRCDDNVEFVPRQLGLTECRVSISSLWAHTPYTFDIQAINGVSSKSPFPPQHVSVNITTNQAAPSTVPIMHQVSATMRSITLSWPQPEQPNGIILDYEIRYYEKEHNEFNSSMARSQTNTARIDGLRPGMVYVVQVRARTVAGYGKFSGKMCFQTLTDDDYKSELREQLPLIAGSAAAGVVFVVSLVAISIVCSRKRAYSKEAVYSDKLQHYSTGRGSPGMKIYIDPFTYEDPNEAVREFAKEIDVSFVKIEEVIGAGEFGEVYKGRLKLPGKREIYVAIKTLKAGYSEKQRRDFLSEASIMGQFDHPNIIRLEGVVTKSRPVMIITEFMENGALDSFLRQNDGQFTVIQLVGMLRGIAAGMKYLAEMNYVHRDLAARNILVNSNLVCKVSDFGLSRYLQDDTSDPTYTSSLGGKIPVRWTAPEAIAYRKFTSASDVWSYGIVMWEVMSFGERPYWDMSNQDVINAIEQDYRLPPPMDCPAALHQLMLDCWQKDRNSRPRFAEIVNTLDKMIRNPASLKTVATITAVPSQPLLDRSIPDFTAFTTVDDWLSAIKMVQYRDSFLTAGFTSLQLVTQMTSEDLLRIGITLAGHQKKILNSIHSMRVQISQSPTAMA

[25] = biological target: T1, Peroxisome proliferator-activated receptor gamma (Homo sapiens) (UniProt P37231); experiment: Activation of PPARgamma activity in human U373 cells at 90 uM after 6 hrs by spectrophotometric analysis relative to control; type: cell-based; conditions: U-373MG ATCC, 7 uM, in the assay text read “at 7 uM” for “at 90 uM”
T1 sequence (whole entry): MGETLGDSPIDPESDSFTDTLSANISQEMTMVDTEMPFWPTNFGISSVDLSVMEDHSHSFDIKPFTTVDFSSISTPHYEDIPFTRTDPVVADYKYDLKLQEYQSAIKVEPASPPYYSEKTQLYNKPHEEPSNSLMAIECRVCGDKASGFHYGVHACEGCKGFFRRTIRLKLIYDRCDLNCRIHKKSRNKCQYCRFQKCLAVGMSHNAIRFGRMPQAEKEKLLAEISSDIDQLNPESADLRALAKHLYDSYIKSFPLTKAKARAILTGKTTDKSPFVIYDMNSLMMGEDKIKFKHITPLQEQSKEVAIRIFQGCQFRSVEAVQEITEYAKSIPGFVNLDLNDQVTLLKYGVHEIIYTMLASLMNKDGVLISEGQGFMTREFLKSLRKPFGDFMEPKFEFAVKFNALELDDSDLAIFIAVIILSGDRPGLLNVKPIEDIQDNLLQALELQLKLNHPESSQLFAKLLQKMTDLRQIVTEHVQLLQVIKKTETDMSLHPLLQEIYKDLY
Summary of the method: (§5)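 U373 glioblastoma cells were exposed for 6 h. Nuclear extracts were prepared by hypotonic buffer, NP-40 lysis and a protease-inhibitor extraction buffer. Extracts were bound overnight at 4 °C in a PPAR-γ transcription-factor plate, then probed with primary antibody and HRP anti-rabbit secondary, 1 h each at room temperature. Developer ran 45 min, read at 450 nm. Triplicates, mean ± SD versus control.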

A549 [26] = experiment: Induction of apoptosis in human A549 cells assessed as proapoptotic effect at 10 uM after 48 to 72 hrs by TUNEL-based flow cytometric analysis; type: functional, cell-based; summary of the method: as §3
U-373MG ATCC [27] = experiment: Inhibition of caspase-like activity of 20S proteasome in human U373 cells at 7 uM after 2 days by bioluminescence assay; type: cell-based; summary of the method: as §4
U-373MG ATCC [28] = experiment: Inhibition of trypsin-like activity of 20S proteasome in human U373 cells at 7 uM after 2 days by bioluminescence assay; type: cell-based; summary of the method: as §4
[29] = biological target: T1, Peroxisome proliferator-activated receptor gamma (Homo sapiens); experiment: Activation of PPARgamma activity in human U373 cells at 60 uM after 6 hrs by spectrophotometric analysis relative to control; type: cell-based; conditions: U-373MG ATCC; summary of the method: as §5

| Structure (SMILES) | GI50 (Hs 683) [µM] | GI50 (MCF7) [µM] | GI50 (PC-3) [µM] | GI50 (A549 [7]) [µM] | remaining at 168 h [9] [%] | GI50 [12] [µM] | GI50 (T98G) [µM] | inhibition (U-373MG ATCC [15]) | inhibition (U-373MG ATCC [16]) | inhibition (U-373MG ATCC [18]) | inhibition (U-373MG ATCC [19]) | GI50 (B16-F10) [µM] | inhibition (U-373MG ATCC [21]) | GI50 (SK-MEL-28) [µM] | inhibition (U-373MG ATCC [22]) | inhibition (U-373MG ATCC [23]) | inhibition (U-373MG ATCC [27]) | inhibition (U-373MG ATCC [28]) | further results |
| --- | --- | --- | --- | --- | --- | --- | --- | --- | --- | --- | --- | --- | --- | --- | --- | --- | --- | --- | --- |
| CC1(C)[C@@H](O)CC[C@]2(C)[C@H]3C(=O)C=C4[C@@H]5C[C@@](C)(C(=O)NCCNC(=O)Nc6cc(C(F)(F)F)cc(C(F)(F)F)c6)CC[C@]5(C)CC[C@@]4(C)[C@]3(C)CC[C@@H]12 | 6 | 4 | 8 | 7 | 98 | 6 | 12 | Active | Active | Active | Active | 4 | Active | 9 | Active | Active | Active | Active | inhibition [1]: 67%; Activity (A549 [2]): inactive; inhibition [3]: 51%; inhibition [4]: 69%; Activity (U-373MG ATCC [5]): inactive; inhibition [6]: 72%; Activity (U-373MG ATCC [8]): inactive; inhibition [10]: 59%; inhibition [11]: 67%; inhibition [13]: 64%; inhibition [14]: 64%; inhibition [17]: 50%; inhibition [20]: 52%; inhibition [24]: 64%; Activity [25]: Active; Activity (A549 [26]): inactive |
| CC1(C)[C@@H](O)CC[C@]2(C)[C@H]3C(=O)C=C4[C@@H]5C[C@@](C)(C(=O)NCCN)CC[C@]5(C)CC[C@@]4(C)[C@]3(C)CC[C@@H]12 | 58 | 59 | 31 | 31 | 90 | 32 | > 100 | Active | Active | Active | Active | 30 | Active | > 100 | Active | Active | Active | Active | Activity [29]: Active |
